In ChEMBL document CHEMBL1255475, “Mutant prevention concentrations of four carbapenems against gram-negative rods” (2010):
≈ marks a conversion by molar mass, not a printed value.

Key:
Type in all cases: functional
Escherichia coli [1] = test: Antibacterial activity against beta-lactamase-negative Escherichia coli E345 incubated up to 7 days by agar dilution method; conditions: E345, 168 h
Klebsiella pneumoniae [2] = test: Antibacterial activity against beta-lactamase-positive ESBL-negative Klebsiella pneumoniae E480 incubated up to 7 days by agar dilution method; conditions: E480, 168 h
Klebsiella pneumoniae [3] = test: Antibacterial activity against beta-lactamase-positive ESBL-positive Klebsiella pneumoniae E457 incubated up to 7 days by agar dilution method; conditions: E457, 168 h
Outline: (§1)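 MIC by CLSI agar dilution, with quality-control strains in each run. Beta-lactamase status was set by 30 μg cefazolin Kirby-Bauer disk diffusion. ESBL status was set by cefotaxime and ceftazidime disks (30 μg) with and without clavulanic acid (10 μg).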

Escherichia coli [4] = test: Antibacterial activity against beta-lactamase-negative Escherichia coli E409 […] by agar dilution method
Escherichia coli [5] = test: Antibacterial activity against beta-lactamase-positive ESBL-negative Escherichia coli E412 incubated up to 7 days by agar dilution method; conditions: E412, 168 h; outline: as §1
Escherichia coli [6] = test: Antibacterial activity against beta-lactamase-positive ESBL-negative Escherichia coli E415 incubated up to 7 days by agar dilution method; conditions: E415, 168 h; outline: as §1
Escherichia coli [7] = test: Antibacterial activity against beta-lactamase-positive ESBL-positive Escherichia coli E452 incubated up to 7 days by agar dilution method; conditions: E452, 168 h; outline: as §1
Escherichia coli [8] = test: Antibacterial activity against beta-lactamase-positive ESBL-positive Escherichia coli E459 incubated up to 7 days by agar dilution method; conditions: E459, 168 h; outline: as §1
Escherichia coli [9] = test: Antibacterial activity against beta-lactamase-positive ESBL-positive Escherichia coli E460 incubated up to 7 days by agar dilution method; conditions: E460, 168 h; outline: as §1
Klebsiella pneumoniae [10] = test: Antibacterial activity against beta-lactamase-negative Klebsiella pneumoniae E360 incubated up to 7 days by agar dilution method; conditions: E360, 168 h
Klebsiella pneumoniae [11] = test: Antibacterial activity against beta-lactamase-negative Klebsiella pneumoniae E361 incubated up to 7 days by agar dilution method; conditions: E361, 168 h
Acinetobacter baumannii [12] = test: Antibacterial activity against Acinetobacter baumannii A890 assessed as mutant prevention concentration after overnight incubation
Acinetobacter baumannii [13] = test: Antibacterial activity against Acinetobacter baumannii A894 assessed as mutant prevention concentration after overnight incubation
Acinetobacter baumannii [14] = test: Antibacterial activity against Acinetobacter baumannii A901 assessed as mutant prevention concentration after overnight incubation
Klebsiella pneumoniae [15] = test: Antibacterial activity against beta-lactamase-negative Klebsiella pneumoniae E362 assessed as mutant prevention concentration after overnight incubation
Klebsiella pneumoniae [16] = test: Antibacterial activity against beta-lactamase-negative Klebsiella pneumoniae E418 assessed as mutant prevention concentration after overnight incubation
Outline: (§2)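 Overnight growth on blood trypticase soy agar (35°C, air) was resuspended in 0.9% saline and counted on drug-free Mueller-Hinton agar. […] Colonies were retested by agar dilution to confirm mutants. MPC was the lowest concentration preventing resistant-mutant growth.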

Klebsiella pneumoniae [17] = test: Antibacterial activity against beta-lactamase-positive ESBL-negative Klebsiella pneumoniae E480 assessed as mutant prevention concentration after overnight incubation; outline: as §2
Klebsiella pneumoniae [18] = test: Antibacterial activity against beta-lactamase-positive ESBL-negative Klebsiella pneumoniae E472 assessed as mutant prevention concentration after overnight incubation; outline: as §2
Klebsiella pneumoniae [19] = test: Antibacterial activity against beta-lactamase-positive ESBL-negative Klebsiella pneumoniae E474 assessed as mutant prevention concentration after overnight incubation; outline: as §2
Klebsiella pneumoniae [20] = test: Antibacterial activity against beta-lactamase-positive ESBL-negative Klebsiella pneumoniae E479 assessed as mutant prevention concentration after overnight incubation; outline: as §2
Klebsiella pneumoniae [21] = test: Antibacterial activity against beta-lactamase-positive ESBL-negative Klebsiella pneumoniae E477 assessed as mutant prevention concentration after overnight incubation; outline: as §2
Klebsiella pneumoniae [22] = test: Antibacterial activity against beta-lactamase-negative Klebsiella pneumoniae E420 assessed as mutant prevention concentration after overnight incubation; outline: as §2
Klebsiella pneumoniae [23] = test: Antibacterial activity against beta-lactamase-positive ESBL-positive Klebsiella pneumoniae E453 assessed as mutant prevention concentration after overnight incubation; outline: as §2
Klebsiella pneumoniae [24] = test: Antibacterial activity against beta-lactamase-positive ESBL-positive Klebsiella pneumoniae E457 assessed as mutant prevention concentration after overnight incubation; outline: as §2
Klebsiella pneumoniae [25] = test: Antibacterial activity against beta-lactamase-positive ESBL-negative Klebsiella pneumoniae E507 assessed as mutant prevention concentration after overnight incubation; outline: as §2
Pseudomonas aeruginosa [26] = test: Antibacterial activity against Pseudomonas aeruginosa P369 assessed as mutant prevention concentration after overnight incubation
Pseudomonas aeruginosa [27] = test: Antibacterial activity against Pseudomonas aeruginosa P319 assessed as mutant prevention concentration after overnight incubation
Pseudomonas aeruginosa [28] = test: Antibacterial activity against Pseudomonas aeruginosa P334 assessed as mutant prevention concentration after overnight incubation
Pseudomonas aeruginosa [29] = test: Antibacterial activity against Pseudomonas aeruginosa P337 assessed as mutant prevention concentration after overnight incubation
Pseudomonas aeruginosa [30] = test: Antibacterial activity against Pseudomonas aeruginosa P338 assessed as mutant prevention concentration after overnight incubation
Pseudomonas aeruginosa [31] = test: Antibacterial activity against Pseudomonas aeruginosa P349 assessed as mutant prevention concentration after overnight incubation
Pseudomonas aeruginosa [32] = test: Antibacterial activity against Pseudomonas aeruginosa P370 assessed as mutant prevention concentration after overnight incubation
Acinetobacter baumannii [33] = test: Antibacterial activity against Acinetobacter baumannii A912 assessed as mutant prevention concentration after overnight incubation
Acinetobacter baumannii [34] = test: Antibacterial activity against Acinetobacter baumannii A884 assessed as mutant prevention concentration after overnight incubation
Acinetobacter baumannii [35] = test: Antibacterial activity against Acinetobacter baumannii A908 assessed as mutant prevention concentration after overnight incubation
Escherichia coli [36] = test: Antibacterial activity against beta-lactamase-negative Escherichia coli E348 assessed as mutant prevention concentration after overnight incubation
Escherichia coli [37] = test: Antibacterial activity against beta-lactamase-negative Escherichia coli E408 assessed as mutant prevention concentration after overnight incubation
Escherichia coli [38] = test: Antibacterial activity against beta-lactamase-positive ESBL-positive Escherichia coli E458 assessed as mutant prevention concentration after overnight incubation; outline: as §2
Escherichia coli [39] = test: Antibacterial activity against beta-lactamase-negative Escherichia coli E425 assessed as mutant prevention concentration after overnight incubation
Escherichia coli [40] = test: Antibacterial activity against beta-lactamase-positive ESBL-positive Escherichia coli E446 assessed as mutant prevention concentration after overnight incubation; outline: as §2
Escherichia coli [41] = test: Antibacterial activity against beta-lactamase-positive ESBL-positive Escherichia coli E456 assessed as mutant prevention concentration after overnight incubation; outline: as §2
Escherichia coli [42] = test: Antibacterial activity against beta-lactamase-positive ESBL-negative Escherichia coli E430 assessed as mutant prevention concentration after overnight incubation; outline: as §2
Escherichia coli [43] = test: Antibacterial activity against beta-lactamase-positive ESBL-positive Escherichia coli E451 assessed as mutant prevention concentration after overnight incubation; outline: as §2
Escherichia coli [44] = test: Antibacterial activity against beta-lactamase-positive ESBL-negative Escherichia coli E483 assessed as mutant prevention concentration after overnight incubation; outline: as §2
Klebsiella pneumoniae [45] = test: Antibacterial activity against beta-lactamase-negative Klebsiella pneumoniae E359 assessed as mutant prevention concentration after overnight incubation
Klebsiella pneumoniae [46] = test: Antibacterial activity against beta-lactamase-negative Klebsiella pneumoniae E360 assessed as mutant prevention concentration after overnight incubation
Klebsiella pneumoniae [47] = test: Antibacterial activity against beta-lactamase-negative Klebsiella pneumoniae E419 assessed as mutant prevention concentration after overnight incubation; outline: as §2

SMILES: C[C@@H](O)[C@H]1C(=O)N2C(C(=O)O)=C(S[C@@H]3CN[C@H](C(=O)N(C)C)C3)[C@H](C)[C@H]12 [MEROPENEM]
- MIC (Escherichia coli [1]): 0.03 µg/mL (≈ 0.0782 µM)
- MIC (Klebsiella pneumoniae [2]): 2 µg/mL (≈ 5.22 µM)
- MIC (Klebsiella pneumoniae [3]): 0.06 µg/mL (≈ 0.156 µM)
- MIC (Escherichia coli [4]): 0.03 µg/mL (≈ 0.0782 µM)
- MIC (Escherichia coli [5]): 0.06 µg/mL (≈ 0.156 µM)
- MIC (Escherichia coli [6]): 0.06 µg/mL (≈ 0.156 µM)
- MIC (Escherichia coli [7]): 0.03 µg/mL (≈ 0.0782 µM)
- MIC (Escherichia coli [8]): 0.03 µg/mL (≈ 0.0782 µM)
- MIC (Escherichia coli [9]): 0.03 µg/mL (≈ 0.0782 µM)
- MIC (Klebsiella pneumoniae [10]): 0.03 µg/mL (≈ 0.0782 µM)
- MIC (Klebsiella pneumoniae [11]): 0.06 µg/mL (≈ 0.156 µM)
- MPC (Acinetobacter baumannii [12]): 1 µg/mL
- MPC (Acinetobacter baumannii [13]): 2 µg/mL
- MPC (Acinetobacter baumannii [14]): 8 µg/mL
- MPC (Klebsiella pneumoniae [15]): 0.125 µg/mL
- MPC (Klebsiella pneumoniae [16]): 0.125 µg/mL
- MPC (Klebsiella pneumoniae [17]): 16 µg/mL
- MPC (Klebsiella pneumoniae [18]): 32 µg/mL
- MPC (Klebsiella pneumoniae [19]): 16 µg/mL
- MPC (Klebsiella pneumoniae [20]): 32 µg/mL
- MPC (Klebsiella pneumoniae [21]): 8 µg/mL
- MPC (Klebsiella pneumoniae [22]): 0.06 µg/mL
- MPC (Klebsiella pneumoniae [23]): 0.5 µg/mL
- MPC (Klebsiella pneumoniae [24]): 0.125 µg/mL
- MPC (Klebsiella pneumoniae [25]): >64 µg/mL
- MPC (Pseudomonas aeruginosa [26]): >4 µg/mL
- MPC (Pseudomonas aeruginosa [27]): 8 µg/mL
- MPC (Pseudomonas aeruginosa [28]): >4 µg/mL
- MPC (Pseudomonas aeruginosa [29]): 8 µg/mL
- MPC (Pseudomonas aeruginosa [30]): >4 µg/mL
- MPC (Pseudomonas aeruginosa [31]): 16 µg/mL
- MPC (Pseudomonas aeruginosa [32]): >4 µg/mL
- MPC (Acinetobacter baumannii [33]): 4 µg/mL
- MPC (Acinetobacter baumannii [34]): 8 µg/mL
- MPC (Acinetobacter baumannii [35]): 4 µg/mL
- MPC (Escherichia coli [36]): 0.06 µg/mL
- MPC (Escherichia coli [37]): 0.06 µg/mL
- MPC (Escherichia coli [38]): 0.125 µg/mL
- MPC (Escherichia coli [39]): 0.06 µg/mL
- MPC (Escherichia coli [40]): 0.125 µg/mL
- MPC (Escherichia coli [41]): 0.125 µg/mL
- MPC (Escherichia coli [42]): 0.125 µg/mL
- MPC (Escherichia coli [43]): 0.06 µg/mL
- MPC (Escherichia coli [44]): 4 µg/mL
- MPC (Klebsiella pneumoniae [45]): 0.125 µg/mL
- MPC (Klebsiella pneumoniae [46]): 0.125 µg/mL
- MPC (Klebsiella pneumoniae [47]): 0.125 µg/mL
